The record followed here is ChEMBL document CHEMBL1143773, “Synthesis and studies on antidepressant and anticonvulsant activities of some 3-(2-furyl)-pyrazoline derivatives” (Eur J Med Chem, 2007).

Data set [1] relates to Mus musculus. Description: Antidepressant activity in Albino mouse assessed as duration of immobility at 10 mg/kg, ip by forced-swimming test. It counts as functional. As to conditions: route intraperitoneal. The method in brief: (§1)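 Porsolt forced-swim test in albino mice. Drug given ip at 0.5 ml/20 g body weight, 1 h before testing. Controls received 1% aqueous Tween 80. Each mouse was placed singly in a water-filled Plexiglas cylinder for 6 min. Immobility (floating upright with only slight movements to stay afloat) was timed over the last 4 min.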

For data set [2], the system named is Mus musculus. Description: Antidepressant activity in Albino mouse assessed as duration of immobility at 10 mg/kg, ip by forced-swimming test relative to control. It counts as functional. As to conditions: route intraperitoneal. The method, boiled down:
as §1

For data set [3], the system named is Mus musculus. Description: Neurotoxicity in Albino mouse at 30 mg/kg, ip after 4 hrs by RotaRod test. The class given is toxicity, organism-based. Set-up: dose 30 mg/kg, route intraperitoneal. As to conditions: in vivo. The method, boiled down:
(§2)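 Phase I protocol of the NINCDS antiepileptic drug development programme in albino mice, covering MES, subcutaneous pentylenetetrazole (metrazol) and rotarod neurotoxicity. Doses were 30, 100 and 300 mg/kg, read at 1/2 h and 4 h. One animal per dose and time point, scored as 0/1 (no activity) or 1/1 (noticeable activity).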
On the technique in general: In the rotarod test animals must keep their balance on a rotating rod.

Data set [4] concerns Mus musculus. Briefly: Neurotoxicity in Albino mouse at 100 mg/kg, ip after 4 hrs by RotaRod test. It counts as toxicity, organism-based. Set-up: dose 100 mg/kg, route intraperitoneal. As to conditions: in vivo. The method in brief: as §2
The test system of data set [5] is Mus musculus. Briefly: Neurotoxicity in Albino mouse at 300 mg/kg, ip after 4 hrs by RotaRod test. The class given is toxicity, organism-based. More on the design: dose 300 mg/kg, route intraperitoneal. As to conditions: in vivo. The method, boiled down:
as §2

In data set [6] the test system is Mus musculus. Briefly: Anticonvulsant activity against metrazole-induced seizures in Albino mouse at 100 mg/kg, ip after 30 mins by scMet assay. The class given is functional, organism-based. Set-up: dose 100 mg/kg. The method, boiled down: as §2
The test system of data set [7] is Mus musculus. Briefly: Anticonvulsant activity in Albino mouse by MES test at 30mg/kg, ip after 30 mins. The class given is functional, organism-based. The method, boiled down: as §2
Data set [8] deals with Mus musculus. Briefly: Anticonvulsant activity in Albino mouse by MES test at 100 mg/kg, ip after 30 mins. The class given is functional, organism-based. More on the design: dose 100 mg/kg. The method, boiled down:
as §2

Data set [9] has as its system Mus musculus. Description: Anticonvulsant activity in Albino mouse by MES test at 300 mg/kg, ip after 30 mins. It counts as functional, organism-based. More on the design: dose 300 mg/kg. The method in brief: as §2
The subject of data set [10] is Mus musculus. Briefly: Anticonvulsant activity against metrazole-induced seizures in Albino mouse at 30 mg/kg, ip after 30 mins by scMet assay. It counts as functional, organism-based. Set-up: dose 30 mg/kg. The method in brief:
as §2

The test system of data set [11] is Mus musculus. Description: Anticonvulsant activity against metrazole-induced seizures in Albino mouse at 300 mg/kg, ip after 30 mins by scMet assay. It counts as functional, organism-based. Set-up: dose 300 mg/kg. The method in brief:
as §2

In data set [12] the test system is Mus musculus. Briefly: Anticonvulsant activity in Albino mouse at 30 mg/kg, ip after 4 hrs by MES test. More on the design: dose 30 mg/kg. It counts as functional, organism-based. The method, boiled down: as §2
The subject of data set [13] is Mus musculus. Briefly: Anticonvulsant activity in Albino mouse at 100 mg/kg, ip after 4 hrs by MES test. The class given is functional, organism-based. Set-up: dose 100 mg/kg. The method, boiled down:
as §2

The subject of data set [14] is Mus musculus. Description: Anticonvulsant activity in Albino mouse at 300 mg/kg, ip after 4 hrs by MES test. It counts as functional, organism-based. More on the design: dose 300 mg/kg. The method in brief:
as §2

For data set [15], the system named is Mus musculus. Description: Anticonvulsant activity against metrazole-induced seizures in Albino mouse at 30 mg/kg, ip after 4 hrs by scMet. The class given is functional, organism-based. More on the design: dose 30 mg/kg. The method in brief: as §2
For data set [16], the system named is Mus musculus. Briefly: Anticonvulsant activity against metrazole-induced seizures in Albino mouse at 100 mg/kg, ip after 4 hrs by scMet assay. It counts as functional, organism-based. Set-up: dose 100 mg/kg. The method, boiled down:
as §2

The subject of data set [17] is Mus musculus. Description: Anticonvulsant activity against metrazole-induced seizures in Albino mouse at 300 mg/kg, ip after 4 hrs by scMet assay. The class given is functional, organism-based. Set-up: dose 300 mg/kg. The method in brief:
as §2

Data set [18] has as its system Mus musculus. Description: Neurotoxicity in Albino mouse at 30 mg/kg, ip after 30 mins by RotaRod test. The class given is toxicity, organism-based. The note with it: in vivo, 0.5 h. More on the design: dose 30 mg/kg, route intraperitoneal. The method, boiled down: as §2
Data set [19] deals with Mus musculus. Briefly: Neurotoxicity in Albino mouse at 100 mg/kg, ip after 30 mins by RotaRod test. The class given is toxicity, organism-based. Set-up: dose 100 mg/kg, route intraperitoneal. As to conditions: in vivo, 0.5 h. The method in brief:
as §2

For data set [20], the system named is Mus musculus. Briefly: Neurotoxicity in Albino mouse at 300 mg/kg, ip after 30 mins by RotaRod test. More on the design: dose 300 mg/kg, route intraperitoneal. The class given is toxicity, organism-based. As to conditions: in vivo, 0.5 h. The method in brief:
as §2

Active and inactive are the calls of the source. The calls are words filed in the database; no cut-off is given here.

As to `N[C@H]1C[C@@H]1c1ccccc1.O=S(=O)(O)O`, the Activity in [1] is recorded as 57 s; in data set [2], -72.85%.

For `c1ccc(C2CC(c3ccco3)=NN2c2ccccc2)cc1` (configuration not stated), the Activity result was “Not Active” in data set [3]; “Not Active” in data set [4]; “Not Active” in [5]; 213 s in data set [1]; 1.42% in data set [2]; “Not Active” in [18]. For the same compound, the Activity result in data set [19] and in [20] was “Not Active” each time. The outcome in data set [6], in data set [7], in [8], in data set [9], in data set [10] and in data set [11] was inactive. The result in data set [12], in data set [13], in [14], in data set [15] and in data set [16] was inactive. Moreover, the outcome in [17] was Active.

Regarding `C=CCNC(=S)N1N=C(c2ccco2)CC1c1ccco1` (configuration not stated), the Activity result in [3] was “Not Active”; in data set [4], “Not Active”; in [5] it was “Not Active”; in data set [1], 144 s; in data set [2], -31.42%; in data set [18], “Not Active”. Besides, the Activity result in [19] and in [20] was “Not Active” throughout. For the same compound, the result in data set [6], in [7], in [8], in data set [9], in [10] and in [11] was inactive. In addition, the result in data set [12] and in data set [15] was inactive. The outcome in [13], in [14], in data set [16] and in data set [17] was Active.

For `CCNC(=S)N1N=C(c2ccco2)CC1c1ccco1` (configuration not stated), the Activity entry in data set [3] was “Not Active”; in data set [4], “Not Active”; in [5], “Not Active”; in data set [1], 211 s; in [2], 0.48%; in data set [18] it was “Not Active”. In addition, the Activity result in data set [19] and in data set [20] was “Not Active” throughout. Also, the outcome in data set [6], in data set [10], in [11] and in data set [17] was Active. The result in data set [7], in [8], in data set [9], in data set [12], in [13] and in data set [14] was inactive. Moreover, the result in data set [15] and in data set [16] was inactive.

In the case of `NC(=S)N1N=C(c2ccco2)CC1c1ccccc1` (configuration not stated), the Activity entry in [3] is given as “Not Active”; in data set [4], “Not Active”; in data set [5], “Not Active”; in data set [1] it was 202 s; in data set [2], 3.81%; in [18], “Not Active”. In addition, the Activity entry in data set [19] and in [20] was “Not Active” in each case. Also, the outcome in [6], in [7], in [8], in [9], in data set [10] and in data set [11] was inactive. Besides, the result in data set [12], in data set [13], in data set [14], in [15], in [16] and in data set [17] was inactive.

Regarding `S=C(Nc1ccccc1)N1N=C(c2ccco2)CC1c1ccccc1` (configuration not stated), the Activity result in data set [3] is listed as “Not Active”; in data set [4], “Not Active”; in data set [5], “Not Active”; in [1], 184 s; in data set [2], -12.38%; in data set [18] it was “Not Active”. The Activity result in data set [19] and in data set [20] was “Not Active” each time. Further, the outcome in data set [6], in data set [7], in data set [8], in data set [9], in [10] and in data set [11] was inactive. In addition, the outcome in data set [12], in data set [13], in [15], in data set [16] and in data set [17] was inactive. Besides, the result in data set [14] was Active.

Consider `c1ccc(N2N=C(c3ccco3)CC2c2ccco2)cc1` (configuration not stated), for which the Activity result in data set [3] was “Not Active”; in data set [4] it was “Not Active”; in data set [5], “Not Active”; in data set [1], 169 s; in data set [2], -19.52%; in data set [18], “Not Active”. The Activity entry in [19] and in data set [20] was “Not Active” throughout. Also, the result in [6], in data set [7], in data set [10], in data set [11], in [12] and in [13] was inactive. Moreover, the outcome in [14], in data set [15], in data set [16] and in data set [17] was inactive. The outcome in data set [8] and in [9] was Active.

For `S=C(Nc1ccccc1)N1N=C(c2ccco2)CC1c1ccco1` (configuration not stated), the Activity entry is “Not Active” in data set [3]; “Not Active” in [4]; “Not Active” in data set [5]; 181 s in data set [1]; -13.81% in data set [2]; “Not Active” in [18]. Further, the Activity result in data set [19] and in data set [20] was “Not Active” throughout. Also, the result in data set [6] and in data set [11] was Active. Besides, the outcome in data set [7], in data set [8], in data set [9], in data set [10], in data set [12] and in [13] was inactive. The outcome in [14], in data set [15], in data set [16] and in [17] was inactive.

Regarding `CNC(=S)N1N=C(c2ccco2)CC1c1ccccc1` (configuration not stated), the Activity result was “Not Active” in data set [3]; “Not Active” in data set [4]; “Not Active” in [5]; 201 s in data set [1]; -4.28% in [2]; “Not Active” in data set [18]. For the same compound, the Activity result in data set [19] and in [20] was “Not Active” throughout. Further, the outcome in data set [6], in data set [7], in [8], in data set [9], in data set [10] and in data set [11] was inactive. The result in data set [12], in data set [13], in data set [14], in data set [15], in data set [16] and in [17] was inactive.
